What was measured:
[1] = system: Caco-2; test: In vitro inhibitory effect on growth of human CaCo-2 tumor cell line; type: functional, cell-based
[2] = system: HBL; test: In vitro inhibitory effect on growth of human HBL tumor cell line; type: functional, cell-based
[3] = system: HeLa; test: In vitro inhibitory effect on growth of human HeLa tumor cell line; type: functional, cell-based
[4] = system: HEp-2; test: In vitro inhibitory effect on growth of human Hep-2 tumor cell line; type: functional, cell-based
[5] = system: MCF7; test: In vitro inhibitory effect on growth of human MCF-7 tumor cell line; type: functional, cell-based
[6] = system: WI-38; test: In vitro inhibitory effect on growth of human normal WI-38 cell line; type: functional, cell-based
[7] = system: MIA PaCa-2; test: In vitro inhibitory effect on growth of human MIAPaCa-2 tumor cell line; type: functional, cell-based
[8] = system: ME67.1; test: In vitro inhibitory effect on growth of human ME 67.1 tumor cell line; type: functional, cell-based
[9] = system: ME67.3; test: In vitro inhibitory effect on growth of human ME 67.3 tumor cell line; type: functional, cell-based
[10] = system: Melanoma cell; test: Percentage of apoptotic cells after treatment of Melanoma cells with 5*10e-6 M compound for 5 hr; type: functional, Homo sapiens
In short: (§1)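 HBL melanoma cells seeded at 2 × 10^5 cells/mL, exposed after 48 h to compound for 5 h, then washed in PBS and stained with Annexin-V-FLUOS for 15 min at ambient temperature. Scored by fluorescence microscopy as apoptotic (green) cells over total cells.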

[11] = system: HBL; test: Effect on adhesion of Melanoma cell line (HBL) at 10*10e-5 M at 1 hr incubation time; type: functional, Homo sapiens
In short: (§2)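 HBL melanoma cells exposed to compound at the stated concentration and time; cells still attached to the plastic substratum quantified by MTT test. Result given as ratio (%) of treated to control cells; one of three parallel experiments reported.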

[12] = system: HBL; test: Effect on adhesion of Melanoma cell line (HBL) at 10*10e-5 M at 24 hr incubation time; type: functional, Homo sapiens; in short: as §2
[13] = system: HBL; test: Effect on adhesion of Melanoma cell line (HBL) at 10*10e-5 M at 2 hr incubation time; type: functional, Homo sapiens; in short: as §2
[14] = system: HBL; test: Effect on adhesion of Melanoma cell line (HBL) at 10*10e-5 M at 3h incubation time; type: functional, Homo sapiens; in short: as §2
[15] = system: HBL; test: Effect on adhesion of Melanoma cell line (HBL) at 5*10e-6 M at 1 hr incubation time; type: functional, Homo sapiens; in short: as §2
[16] = system: HBL; test: Effect on adhesion of Melanoma cell line (HBL) at 5*10e-6 M at 24 hr incubation time; type: functional, Homo sapiens; in short: as §2
[17] = system: HBL; test: Effect on adhesion of Melanoma cell line (HBL) at 5*10e-6 M at 3h incubation time; type: functional, Homo sapiens; in short: as §2
[18] = system: Melanoma cell; test: Percentage of apoptotic cells after treatment of Melanoma cells with 1*10e-5 M compound for 5 hr; type: functional, Homo sapiens; in short: as §1
[19] = system: Melanoma cell; test: Percentage of apoptotic cells after treatment of Melanoma cells with 1*10e-6 M compound for 5 hr; type: functional, Homo sapiens; in short: as §1
[20] = system: HBL; test: Effect on adhesion of Melanoma cell line (HBL) at 5*10e-6 M at 2 hr incubation time; type: functional, Homo sapiens; in short: as §2

IC50 [1]	IC50 [3]	IC50 [5]	IC50 [7]	Compound	IC50 [2]	IC50 [4]	IC50 [6]	IC50 [8]	IC50 [9]	Apoptotic cell [10]	Ratio [11]	Ratio [12]	Ratio [13]	Ratio [14]	Ratio [15]	Ratio [16]	Ratio [17]	Apoptotic cell [18]	Apoptotic cell [19]	Ratio [20]
0.79 µM	1 µM	5.8 µM	1.25 µM	CN(C)CCCn1c(=O)c2sc3cc([N+](=O)[O-])ccc3c2c2ccccc21	1.2 µM	3.54 µM	2.4 µM													
4.79 µM	34.7 µM	19.5 µM	4.79 µM	CN(C)CCCN(C(=O)c1ccc2c(c1)sc1c(O)nc3ccccc3c12)c1ccccc1	0.67 µM	3.16 µM	10 µM													
0.47 µM	0.85 µM	2.2 µM	0.51 µM	COc1ccc2c(c1)sc1c(=O)n(CCCN(C)C)c3ccccc3c12	1.58 µM	2.96 µM	2.3 µM													
3.8 µM	6.3 µM	10 µM	6.6 µM	CN(C)CCCNC(=O)c1ccc2c(c1)sc1c(O)nc3ccccc3c12	1 µM	6.6 µM	4.4 µM													
0.98 µM	0.65 µM	4.6 µM	2.5 µM	CN(C)CCCn1c(=O)c2sc3cc(F)ccc3c2c2ccccc21	3.98 µM	3.16 µM	2.9 µM													
1.7 µM	1 µM	4.5 µM	1.1 µM	Cc1ccc2c(c1)sc1c(=O)n(CCCN(C)C)c3ccccc3c12	1.1 µM	3.63 µM	2.45 µM													
0.62 µM	2.5 µM	4.27 µM	1.4 µM	CN(C)CCCn1c(=O)c2sc3ccccc3c2c2ccccc21	0.58 µM	3.63 µM	4.5 µM													
0.47 µM	1.3 µM	0.59 µM	1 µM	COC(=O)c1ccc2c(c1)sc1c(=O)n(CCCN(C)C)c3ccccc3c12	0.35 µM	0.65 µM	1.6 µM													
0.49 µM	2.8 µM	2.63 µM	1 µM	CN(C)CCCn1c(=O)c2sc3cc(C(=O)Nc4ccccc4)ccc3c2c2ccccc21	0.01 µM	1.77 µM	2.3 µM	0.79 µM	0.19 µM	29%	87%	28%	87%	81%	90%	62%	95%	35%	9%	98%

Reference: ChEMBL document CHEMBL1145126, “Novel derivatives of benzo[b]thieno[2,3-c]quinolones: synthesis, photochemical synthesis, and antitumor evaluation” (J Med Chem, 2003)
